Experimental data from publication PMC6605687 (The Journal of General Physiology, 2019).
Substitutions are numbered along the chain they refer to. “Also recorded” adds a separate entry of the source. Like-named read-outs stand apart in the source and are kept apart here.

Columns and labels:
Type in all cases: cell-based
[1] = biological target: T1, rat P2X2 receptor (rP2X2R) WT (Rattus norvegicus, UniProt P49653); details: for Apparent affinity / potency (in words) / Efficacy (in words) / Macroscopic currents elicited (in words): WT P2X2Rs; for Apparent affinity / potency (in words) / Efficacy (in words): compared with ATP; for Fold increase in EC50 (reduced apparent affinity) compared with ATP: agonist versus ATP; for Reduction in efficacy: relative to ATP; for Imax agonist/Imax ATP (%): maximal current compared to that elicited by 1 mM of ATP, same cell; for Macroscopic currents elicited (in words): concentrations of up to 1 mM
T1 sequence (P49653 1-472): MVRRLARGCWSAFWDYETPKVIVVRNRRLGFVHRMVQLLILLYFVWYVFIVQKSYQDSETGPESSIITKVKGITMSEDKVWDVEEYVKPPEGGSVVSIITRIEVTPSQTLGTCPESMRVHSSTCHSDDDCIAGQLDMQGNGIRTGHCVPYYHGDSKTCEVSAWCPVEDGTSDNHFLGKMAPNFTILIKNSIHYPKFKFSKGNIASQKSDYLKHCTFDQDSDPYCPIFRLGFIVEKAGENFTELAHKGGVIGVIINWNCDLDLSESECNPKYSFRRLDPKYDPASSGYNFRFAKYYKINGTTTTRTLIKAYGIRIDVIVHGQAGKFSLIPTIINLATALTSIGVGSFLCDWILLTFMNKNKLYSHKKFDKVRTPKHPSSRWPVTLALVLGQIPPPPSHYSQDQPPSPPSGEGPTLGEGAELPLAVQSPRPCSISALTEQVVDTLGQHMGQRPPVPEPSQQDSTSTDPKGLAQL
Summary of the method: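 Collagenase-digested Xenopus oocytes were injected with WT rP2X2 mRNA (30 ng) and kept in L-15 at 18°C. Two-electrode voltage clamp was done 1–2 days later at −40 mV in ND96 (pH 7.4). Agonists were freshly dissolved in ND96 at pH 7.4. Responses were normalised to 1 mM ATP current in the same cell, and Hill fits gave EC50 and nH. Relative efficacy is the agonist maximal current versus 1 mM ATP. Results are mean ± SEM, compared by one-way ANOVA with Dunnett's test.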

rP2X2 Thr184Ser = biological target: T2, rP2X2 Thr184Ser (Rattus norvegicus, UniProt P49653, T184S); test: Two-electrode voltage clamp, oocytes expressing rP2X2 Thr184Ser
T2 sequence (P49653 1-472 T184S): T1 sequence (P49653 1-472) with T184S
Summary of the method: (§1)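 Mutations were made by site-directed mutagenesis. Xenopus oocytes were injected with rP2X2 mRNA and incubated in L-15 at 18°C. Two-electrode voltage clamp was done 1–2 days later at −40 mV under ND96 perfusion (pH 7.4). ATP concentration-response currents were normalised and fitted to a one-component Hill equation for EC50 and Hill coefficient. Results are mean ± SEM, tested by one-way ANOVA with Dunnett's test against WT.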

rP2X2 Ile185Val = biological target: T3, rP2X2 Ile185Val (Rattus norvegicus, UniProt P49653, I185V); test: Two-electrode voltage clamp, oocytes expressing rP2X2 Ile185Val
T3 sequence (P49653 1-472 I185V): T1 sequence (P49653 1-472) with I185V
Summary of the method: as §1

rP2X2 Val70Vah = biological target: T4, rP2X2 Val70Vah (Rattus norvegicus, UniProt P49653); test: Two-electrode voltage clamp, oocytes expressing rP2X2 Val70Vah
T4 sequence (P49653 1-472): T1 sequence (P49653 1-472)

rP2X2 Thr184Val = biological target: T5, rP2X2 Thr184Val (Rattus norvegicus, UniProt P49653, T184V); test: Two-electrode voltage clamp, oocytes expressing rP2X2 Thr184Val
T5 sequence (P49653 1-472 T184V): T1 sequence (P49653 1-472) with T184V
Summary of the method: as §1

rP2X2 Ile185Vah = biological target: T6, rP2X2 Ile185Vah (Rattus norvegicus, UniProt P49653); test: Two-electrode voltage clamp, oocytes expressing rP2X2 Ile185Vah; details: Ile185Vah, mean ± SEM
T6 sequence (P49653 1-472): T1 sequence (P49653 1-472)
Summary of the method: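 The backbone ester was introduced by nonsense suppression. TAG-mutant rP2X2 mRNA was co-injected into Xenopus oocytes with tRNA enzymatically aminoacylated with 2-hydroxyisovaleric acid. Uncharged tRNA co-injection served as the negative control. After incubation at 18°C, two-electrode voltage clamp was done at −40 mV in ND96 (pH 7.4). ATP concentration-response data were normalised and Hill-fitted for EC50 and nH, given as mean ± SEM.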

rP2X2-3T receptors = biological target: T7, rP2X2-3T receptors (Rattus norvegicus, UniProt P49653, C348T/C430T/C9T); test: Single channel outside-out patch-clamp recordings, HEK-293 cells; details: agonist 1 µM, mean ± SEM
T7 sequence (P49653 1-472 C9T/C348T/C430T): T1 sequence (P49653 1-472) with C9T, C348T, C430T
Summary of the method: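 HEK-293 cells were co-transfected by calcium phosphate with rP2X2-3T DNA plus GFP DNA to mark transfected cells, then recorded within 24 h. Outside-out patches were held at −120 mV. Pipette contained 147 NaF, 10 EGTA and 10 HEPES (mM, pH 7.3). Agonist at 1, 10 or 100 µM in extracellular saline (pH 7.3) was applied by fast perfusion for 10 s per 12-s sweep, at 1-min intervals. Amplitudes came from Gaussian fits to all-points histograms, with 2–5 sweeps averaged per patch.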

[2] = WT rP2X2R, Xenopus oocytes, −40 mV, mean ± SEM

Structure (SMILES)	EC50 [1] [µM]	Fold increase in EC50 (reduced apparent affinity) compared with ATP ([1]; WT rP2X2R)	nH (Hill coefficient) ([1]; WT rP2X2R, mean ± SEM)	Imax agonist/Imax ATP (%) ([1]; WT rP2X2R)	Apparent affinity / potency (in words) [1]	Efficacy (in words) [1]	further results
Nc1ncnc2c1ncn2[C@@H]1O[C@H](COP(=O)(O)OP(=O)(O)OP(=O)(O)O)[C@@H](O)[C@@H]1O [Ara-ATP, Ara-adenosine 5′-triphosphate]	–	–	–	–	lower apparent affinity than ATP	greatly reduced efficacy	EC50 [1, 2]: > 100 µM
Nc1ncnc2c1ncn2[C@H]1CC[C@@H](COP(=O)(O)OP(=O)(O)OP(=O)(O)O)O1 [C2′-C3′-ddATP, 2′,3′-dideoxyadenosine-5′-triphosphate]	–	–	–	–	even less potent agonist; also recorded: further decreased apparent affinity and efficacy	–	–
Nc1ccn([C@@H]2O[C@H](COP(=O)(O)OP(=O)(O)OP(=O)(O)O)[C@@H](O)[C@H]2O)c(=O)n1 [CTP, Cytidine 5′-triphosphate]	370 ± 30	–	–	105 ± 4	–	did not alter efficacy; also recorded: ATP-like efficacy	EC50 (rP2X2 Thr184Ser): 156 ± 30 µM; EC50 (rP2X2 Ile185Val): 144 ± 30 µM; nH (Hill coefficient) (rP2X2 Val70Vah; Val70Vah): 2.6 ± 0.1; Fold increase in EC50, Val70Vah versus WT (rP2X2 Val70Vah; Val70Vah compared with WT): fivefold; EC50 (rP2X2 Val70Vah; Val70Vah, mean ± SEM): 2000 µM; EC50 (rP2X2 Thr184Val): 11700 µM; Fold increase in EC50 (reduction in sensitivity), Thr184Val versus WT (rP2X2 Thr184Val; Thr184Val compared with WT): ~30 fold; EC50 (rP2X2 Ile185Vah): 1100 µM
O=P(O)(O)OP(=O)(O)OP(=O)(O)OC[C@H]1O[C@@H](n2cnc3c(O)ncnc32)[C@H](O)[C@@H]1O [ITP, Inosine 5′-triphosphate]	–	–	–	–	–	–	Macroscopic currents elicited (in words) [1]: failed to evoke any currents
Nc1ncnc2c1ncn2[C@@H]1O[C@@]2(COP(=O)(O)OP(=O)(O)OP(=O)(O)O)CO[C@@H]1[C@@H]2O [LNA-ATP, locked nucleic acid–ATP]	–	–	1.8 ± 0.1	66 ± 1	apparent affinity indistinguishable from ATP; also recorded: ATP-like apparent affinity	significantly reduced efficacy; also recorded: only a minor decrease in efficacy	SDopen (SD of the open state amplitude) (rP2X2-3T receptors): 1.03 ± 0.1; Unitary current (rP2X2-3T receptors; outside-out patch, −120 mV): −3.58 ± 0.4 pA; EC50 [1, 2]: 27 ± 1 µM
Nc1ncnc2c1ncn2[C@@H](CO)O[C@@H](CO)COP(=O)(O)OP(=O)(O)OP(=O)(O)O [UNA-ATP, unlocked nucleic acid–ATP]	–	–	–	–	–	–	Macroscopic currents elicited (in words) [1]: failed to elicit macroscopic currents; also recorded: does not elicit macroscopic current responses; also recorded: did not act as an agonist
O=c1ccn([C@@H]2O[C@H](COP(=O)(O)OP(=O)(O)OP(=O)(O)O)[C@@H](O)[C@H]2O)c(=O)[nH]1 [UTP, uridine 5′-triphosphate]	12000	400 fold	–	–	–	significantly reduced efficacy	–

Second part, led by results:

EC50 [1] [µM]	Fold increase in EC50 (reduced apparent affinity) compared with ATP ([1]; WT rP2X2R)	nH (Hill coefficient) ([1]; WT rP2X2R, mean ± SEM)	Imax agonist/Imax ATP (%) ([1]; WT rP2X2R)	Structure (SMILES)	Apparent affinity / potency (in words) [1]	Efficacy (in words) [1]	further results
52 ± 6	twofold	2.1 ± 0.1	60 ± 2	Nc1ncnc2c1ncn2[C@@H]1O[C@H](COP(=O)(O)OP(=O)(O)OP(=O)(O)O)[C@@H](O)[C@H]1F [C2′-F-dATP, 2′-fluoro-2′-deoxyadenosine-5′-triphosphate]	–	–	Reduction in efficacy ([1]; WT rP2X2R): ~40%
> 300	–	–	–	Nc1ncnc2c1ncn2[C@H]1C[C@H](O)[C@@H](COP(=O)(O)OP(=O)(O)OP(=O)(O)O)O1 [C2′-dATP, 2′-deoxyadenosine-5′-triphosphate]	–	–	–
83 ± 4	threefold	2.6 ± 0.1	67 ± 2	Nc1ncnc2c1ncn2[C@@H]1O[C@H](COP(=O)(O)OP(=O)(O)OP(=O)(O)O)C[C@H]1O [C3′-dATP, 3′-deoxyadenosine-5′-triphosphate]	–	–	Reduction in efficacy ([1]; WT rP2X2R): ~30%
